In brackets after ≈: the same amount, converted by molar mass. Entries after “also recorded” stand apart in the source; their conditions may differ. Read-outs that look alike come from different tables or passages of the source.
Experiments:
[1] = target: Leishmania DNA topoisomerase IB enzyme (LdTopIB) (Leishmania donovani, UniProt A0A3Q8IHS4+Q8WQM6); test: Inhibition of the relaxation activity of recombinant LdTopIB; type: biochemical; conditions: plasmid DNA relaxation assay
Summary of the method: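 One unit of recombinant Leishmania donovani TopIB was incubated with negatively supercoiled pHOT plasmid DNA for 30 min at 37 °C, with test compound at 3.1–150 or 3.125–100 µM. A DMSO lane served as control. Reactions were stopped with 1% SDS plus 6.1 µg proteinase K. Products were separated on agarose gel and stained with ethidium bromide to score supercoiled, nicked and relaxed topoisomer bands.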

human TopIB (hTopIB) = test: Inhibition of the relaxation activity of human TopIB; type: biochemical; conditions: 3.125−100 μM acid 1, 30 min at 37°C
Summary of the method: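 Human TopIB relaxed supercoiled pHOT plasmid DNA alongside recombinant LdTopIB, with test compound at 3.125–100 µM and a DMSO vehicle lane. Reactions stopped with 1% SDS plus 6.1 µg proteinase K. Products resolved on agarose gel and stained with ethidium bromide. Supercoiled, nicked and relaxed topoisomer bands scored against a DNA-only lane (0.2 µg plasmid).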

[2] = tested on: Leishmania donovani promastigotes; test: Antiprotozoal activity; type: cell-based; conditions: for EC50: read-out: L. donovani promastigotes (EC50)
Murine macrophages = test: Toxicity towards murine macrophages; type: cell-based; conditions: for IC50: read-out: Murine macrophages (IC50)
[3] = tested on: L. donovani promastigotes; conditions: at 100 μg/mL; cited from earlier work
[4] = tested on: Leishmania donovani promastigotes; conditions: earlier work; cited from earlier work
L. donovani = conditions: cited from earlier work

| Compound | EC50 [2] [µM] | Effectiveness against L. donovani promastigotes (in words) [2] | IC50 (Murine macrophages) [µM] | Effect on motility of L. donovani promastigotes [3] | also measured |
| --- | --- | --- | --- | --- | --- |
| CCCCCCCCCCC#CCCCCC(=O)O [6-heptadecynoic, 6-heptadecynoic acid] |  |  |  |  | EC50 ([2]; Leishmania donovani): 25.1 ± 1.4 µM; Toxicity towards murine macrophages (in words) (Murine macrophages): considerable toxicity towards murine macrophages; IC50 (Murine macrophages; Mus musculus, Macrophage): 21.3 ± 0.9 µM |
| CCCCCCCCCCCCCCCCOP(=O)([O-])OCC[N+](C)(C)C [miltefosine] |  |  |  |  | EC50 ([2]; Leishmania donovani): 0.8 ± 0.1 µM; IC50 (Murine macrophages; Mus musculus, Macrophage): 1.9 ± 0.4 µM |
| CCCCCCCCCC(=O)O [n-decanoic acid] |  |  |  | inhibited the motility |  |
| CCCCCCCCCCCC(=O)O [n-dodecanoic acid] |  |  |  | inhibited the motility |  |
| CCCCCCCCCCCCCCCCCCCC(=O)O [n-eicosanoic acid] |  |  |  |  | Effectiveness towards L. donovani promastigotes (in words) [4]: not effective at all |
| CCCCCCCCCCCCCCCC(=O)O [n-hexadecanoic acid] |  |  |  | inhibited the motility |  |
| CCCCCCCCCCCCCCCCCC(=O)O [n-octadecanoic acid] |  |  |  |  | MIC against L. donovani (L. donovani): 1390 µM (≈ 395 µg/mL) |
| CCCCCCCC/C=C\CCCCCCCC(=O)O [oleic acid] |  |  |  | no effect | MIC against L. donovani (L. donovani): 90 µM (≈ 25.4 µg/mL) |

Further lines, with some results ahead:

| EC50 [2] [µM] | Compound | Effectiveness against L. donovani promastigotes (in words) [2] | IC50 (Murine macrophages) [µM] | Effect on motility of L. donovani promastigotes [3] | also measured |
| --- | --- | --- | --- | --- | --- |
| 404 ± 11.9 | CCCCCCCCCC/C=C\CCCC(OC)C(=O)O (racemic) [Acid 1, (±)-2-methoxy-6Z-heptadecenoic acid] | not effective against L. donovani promastigotes | 484 ± 15.8 |  | Inhibition of LdTopIB (in words) [1]: able to inhibit LdTopIB; Inhibition of hTopIB (in words) (human TopIB (hTopIB)): not effective against hTopIB |
| 74 ± 17.1 | CCCCCCCCCCC#CCCCC(OC)C(=O)O (racemic) [Acid 2, (±)-2-methoxy-6-heptadecynoic acid] |  | > 700 |  | Inhibition of LdTopIB (in words) [1]: inhibit LdTopIB; Toxicity towards murine macrophages (in words) (Murine macrophages): did not display toxicity towards murine macrophages |
| > 1000 | CCCCCCCCCCCCCCCC(OC)C(=O)O (racemic) [Acid 3, (±)-2-methoxyheptadecanoic acid] | not effective at all against the parasite | > 1000 |  | Inhibition of LdTopIB (in words) [1]: did not inhibit LdTopIB; also recorded: do not inhibit the enzyme; also recorded: not inhibiting the enzyme |
| > 100 | CCCCCCCCCC/C=C\CCCCC(=O)O [6Z-heptadecenoic, 6Z-heptadecenoic acid] | not effective against L. donovani promastigotes | 44.4 ± 1.6 |  |  |
| > 100 | CCCCCCCCCCCCCCCCC(=O)O [n-heptadecanoic, n-heptadecanoic acid] | not effective at all against the parasite | 52.6 ± 7.5 |  | Effectiveness towards L. donovani promastigotes (in words) [4]: not effective at all |
